# Runt-CBFb FRET: blocks binding of human RUNX1 Runt domain to CBFb | Q01196+Q13951 | Cerulean-Runt/Venus-CBFb FRET ratio 530/480, 1 h | inhibition, % at 20 µM | hit rate 0.46% among 220,000;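 active = inhibition over about 50% at 20 µM in the single-dose screen, limit read from the data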;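 also: 0% = DMSO wells and 100% = excess unlabeled CBFb competitor control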
# Target sequence (Q01196 whole entry, looked up, the tested form may be a part): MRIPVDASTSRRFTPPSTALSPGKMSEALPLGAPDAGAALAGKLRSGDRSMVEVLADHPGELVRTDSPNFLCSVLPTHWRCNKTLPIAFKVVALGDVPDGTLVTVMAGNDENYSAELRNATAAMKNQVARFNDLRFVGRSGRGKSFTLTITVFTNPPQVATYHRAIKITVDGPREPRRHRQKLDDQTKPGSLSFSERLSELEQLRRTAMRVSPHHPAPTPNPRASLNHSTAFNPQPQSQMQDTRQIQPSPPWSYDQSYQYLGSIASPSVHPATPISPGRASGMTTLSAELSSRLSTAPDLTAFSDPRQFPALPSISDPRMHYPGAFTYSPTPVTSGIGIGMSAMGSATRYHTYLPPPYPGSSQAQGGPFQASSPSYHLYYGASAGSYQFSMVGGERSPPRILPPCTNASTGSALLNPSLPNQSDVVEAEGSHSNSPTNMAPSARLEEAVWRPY
# Target sequence (Q13951 whole entry, looked up, the tested form may be a part): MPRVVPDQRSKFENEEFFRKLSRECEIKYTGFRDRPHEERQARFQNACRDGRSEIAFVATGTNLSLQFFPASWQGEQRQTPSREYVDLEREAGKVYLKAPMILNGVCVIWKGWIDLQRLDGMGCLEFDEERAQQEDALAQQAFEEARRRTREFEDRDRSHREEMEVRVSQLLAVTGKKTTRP
#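 Doses: 20 µM compound in 1% DMSO | Material: Cerulean-labeled Runt domain protein | Amount: Each fluorescent fusion protein 100 nM | Schedule: Two 1 h room-temperature incubations shielded from light | Measured by: FRET fluorescence | Evaluation: Loss of energy transfer signal | Controls: Unlabeled CBFb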
# RanGTP-Impb inh: disruptors of Ran-importin-beta complex formation – biochemical, FRET, CFP-Ran, YFP-importin-beta, homogeneous, primary screen; cell-free CFP-Ran/YFP-importin-beta FRET ratio; inhibition, % (test concentration not listed); hit rate 1.1% among 300,000;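 active = more than half of the replicate wells show a fall in the fluorescence ratio signal beyond about 16%, limit read from the data, passing the limit was not always enough; inconclusive = exactly half of the replicate wells pass the set limit; inactive = fewer than half of replicates pass the limit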;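 also: 0% = DMSO wells and 100% = Ran loaded with GDP instead of GTP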
# Runt-SMMHC FRET: blocks binding of human RUNX1 Runt domain to CBFb-SMMHC; Cerulean-Runt/Venus-CBFb-SMMHC FRET ratio 530/480, 1 h; hit rate 0.74% among 220,000; inhibition, % at 20 µM; Q01196+Q13951; AID 1434;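 active = mean inhibition across duplicate retests at 20 µM reaching about 50%, limit read from the data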;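 also: 0% = DMSO wells and 100% = wells with excess untagged CBFb-SMMHC; inhibitors lower the FRET ratio by blocking Runt binding to CBFb-SMMHC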
# proKLK7 act: activators of human kallikrein-7 zymogen; P49862; purified proKLK7, EDANS-DABCYL substrate fluorescence; 100% is mature enzyme control, 0% vehicle; AID 652039; activation, % at 7 µM; hit rate 0.9% among 370,000;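 active = activation above the mean of all tested compounds plus 3 SD, computed per campaign excluding outliers beyond control limits, cut at about 13% in these data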
# MEX-5 binding: C. elegans MEX-5 TCR-2 RNA binding activity; MEX-5/FITC-TCR2 RNA binding, fluorescence polarization; hits give low values; activity score (negative = inhibition of binding), % at 10 µM; hit rate 0.38% among 300,000; AID 1832;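 active = inhibition past about -25% in most replicates, and total fluorescence under double the plate's negative control median, limit read from the data; inconclusive = replicates evenly split on the limit, or fluorescence at least double controls; inactive = too little inhibition in most replicates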;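 also: 0% = DMSO and -100% = 5 µM competing unlabeled TCR2 RNA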
# Numbers without * were called inactive; ? = inconclusive; · = no result shown. Hits are enriched below; roughly 2.1% of the tested compounds scored in any of these assays.
SMILES,Runt-CBFb FRET,RanGTP-Impb inh,Runt-SMMHC FRET,proKLK7 act,MEX-5 binding
NC(=O)c1nsc(C(=O)N(Cc2ccc(F)cc2)C(C(=O)NC2CCCC2)c2ccco2)c1N (configuration not stated),·,4.7,·,-0.3,-0.9
CCSC1=C(C#N)C(c2cccc(O)c2)CC(=O)N1 (configuration not stated),1.2,0.4,-0.9,-0.1,3.4
COc1cc2nc3c4ccccc4n(CC#N)c3nc2cc1OC,20.7,9.4,51.4*,0.8,-0.2
COc1ccccc1NS(=O)(=O)c1cccc(C(=O)NCc2ccncc2)c1,·,-4.1,·,0.4,-0.4
COc1ccc(N(C=O)C(C(=O)Nc2c(C)cccc2C)c2ccccc2)cc1 (configuration not stated),·,2.2,·,0.7,3.1
COc1[nH]c(/N=C/c2ccccc2)c(C#N)c1C#N,-4.9,-3.8,-17.8,0.6,-59.5*
CCc1ccc(S(=O)(=O)Nc2cc(SCC(=O)O)c(O)c3ccccc23)cc1,25.7,0.1,6.0,-1.9,-52.0*
COCCNC(=S)N=Nc1c(O)[nH]c2c(C)cc(C)cc12,-1.0,156.3*,-1.4,-0.6,3.5
COc1ccc(-n2c(O)c(C=Nc3ccccc3)c3ccccc3c2=O)cc1,7.2,?,90.0*,-0.2,0.3
CC1=NN(C(=O)COc2ccccc2)C(O)(c2ccccc2)C1 (configuration not stated),-0.4,0.4,-1.9,0.2,1.5
CC(C)CC1NC(C(=O)O)Cc2c1[nH]c1ccccc21 (configuration not stated),·,4.6,·,6.8,2.8
COc1cccc(N2CCN(CC(=O)NCc3ccccc3C)CC2)c1,·,·,·,-0.6,·
Cc1nc2c([nH]1)C1(CCN(Cc3ccccc3)CC1)C(C#N)=C(N)O2,17.1,·,90.4*,1.9,·
COc1ccccc1-c1cc(NC=O)c2ncc(-c3cccc(C(F)(F)F)c3)n2c1,·,·,·,0.4,·
CC1(C)CC(=O)C2=C(C1)OC(N)=C(C#N)[C@@H]2c1ccccc1[N+](=O)[O-],94.1*,49.0*,49.7,4.7,-68.0*
O=c1c2cc(N3CCOCC3)ccc2[nH]c(=S)n1Cc1ccccc1Cl,·,3.4,-7.6,-0.8,0.8
Cc1cc(C)c(C#N)c(SCc2nc3ccccc3[nH]2)n1,4.5,19.4*,12.9,-78.7,1.8
CCC1C2CN(C(C)=O)CC=C2C(C#N)=C(N)C1(C#N)C#N (configuration not stated),8.1,0.2,25.0,12.5,-3.7
Nc1nonc1C(=O)NCCNCc1ccccc1OCc1ccc(F)cc1,0.8,17.9*,-1.5,0.8,-3.5
Cc1cccn2c(=O)c3cc(C(=O)NCCN4CCOCC4)c(=N)n(CCN4CCOCC4)c3nc12,·,127.8*,·,11.7,-0.7
CC(C)(C)NC(=O)NC(=O)CN1CCN(S(=O)(=O)c2ccc3c(c2)OCCO3)CC1,-1.0,3.4,2.4,0.1,-0.6
O=C(O)c1cc(-c2ccc(/C=c3\sc4nc5ccc(Br)cc5n4c3=O)o2)ccc1Cl,·,-0.7,·,·,-28.8*
C=CCn1c(=O)/c(=C/c2ccc(C)o2)s/c1=C(/C#N)C(=O)c1ccccc1,-11.6,4.0,-37.4,-0.9,-27.3*
Cn1c(NCc2ccccc2F)nc2cc(-c3cccc(Cl)c3)sc2c1=O,·,·,·,0.5,·
CCOC(=O)N1CCN(c2c(-c3ccccc3)c3cc(Cl)ccc3[nH]c2=O)CC1,-5.5,4.5,-4.0,0.0,·
SMILES,Runt-CBFb FRET,RanGTP-Impb inh,Runt-SMMHC FRET,proKLK7 act,MEX-5 binding
CN(Cc1nc2ccccc2c(=O)[nH]1)C(=O)c1cccc(S(=O)(=O)N2CCc3ccccc32)c1,·,·,·,-0.1,·
C=C(C)CN(CC)c1nc(N)c2c(N)nc3c(c2c1C#N)CC(=O)N3C12CC3CC(CC(C3)C1)C2,-0.9,6.5,-1.0,-1.8,-0.5
CCCCN1C(=O)Cc2c1nc(N)c1c(N)nc(N(CCC)CCC)c(C#N)c21,103.3*,3.0,-1.6,-1.3,0.9
Cc1ccc2c(c1)N(CC(=O)NCCCN1CCOCC1)C(=O)c1cccnc1O2,·,-2.6,·,-0.7,-5.1
O=C(NC1CCCCC1)C(c1ccnc2ccccc12)n1c(=O)c(-c2ccccc2)nc2ccccc21 (configuration not stated),·,·,·,-0.2,·
N=c1c(C(=O)NCc2ccc(F)cc2)cc2c(=O)n3ccccc3nc2n1CCCN1CCOCC1,12.5,·,65.3*,5.0,·
CCSc1n[nH]c2nc3c(c(=O)n12)C1(CCCC1)Cc1ccccc1-3,22.0,12.0,62.0*,-6.8,-2.0
CC[C@@H]1C(c2ccc(F)cc2)=NN(c2ccc(Br)cc2)[C@H]1C(=O)N1CCOC1=O,·,·,·,3.4,·
